# Test results published in ChEMBL document CHEMBL1159121, “Synthesis, in vitro structure-activity relationship, and in vivo studies of 2-arylthiazolidine-4-carboxylic acid amides as anticancer agents” (Bioorg Med Chem, 2010).
# pIC50: −log10 of the molar value.
# How the values were obtained:
# OVCAR-5 = assay: Growth inhibition of human OVCAR5 cells; format: functional
# [1] = Growth inhibition of human […] cells; format: functional
# HL-60(TB) = assay: Growth inhibition of human HL-60(TB) cells; format: functional
# MDA-MB-231 = assay: Growth inhibition of human MDA-MB-231 cells; format: functional
# MDA-MB-435 = assay: Growth inhibition of human MDA-MB-435 cells; format: functional
# HT-29 = assay: Growth inhibition of human HT-29 cells; format: functional
# SK-OV-3 = assay: Growth inhibition of human SKOV3 cells; format: functional
# COLO 205 = assay: Growth inhibition of human COLO205 cells; format: functional
# SN12C = assay: Growth inhibition of human SN12C cells; format: functional
# U-251 = assay: Growth inhibition of human U251 cells; format: functional
# OVCAR-3 = assay: Growth inhibition of human OVCAR-3 cells; format: functional
# SW-620 = assay: Growth inhibition of human SW620 cells; format: functional
# HCC 2998 = assay: Growth inhibition of human HCC2998 cells; format: functional
# UACC-257 = assay: Growth inhibition of human UACC257 cells; format: functional
# HCT-15 = assay: Growth inhibition of human HCT15 cells; format: functional
# HCT-116 = assay: Growth inhibition of human HCT116 cells; format: functional
# A498 = assay: Growth inhibition of human A498 cells; format: functional
# BT-549 = assay: Growth inhibition of human BT549 cells; format: functional
# ACHN = assay: Growth inhibition of human ACHN cells; format: functional
# CCRF-CEM = assay: Growth inhibition of human CCRF-CEM cells; format: functional
# LOX IMVI = assay: Growth inhibition of human LOXIMVI cells; format: functional
# M14 = assay: Growth inhibition of human M14 cells; format: functional
# SNB-75 = assay: Growth inhibition of human SNB75 cells; format: functional
# [2] = Antiproliferative activity against human WM164 cells after 48 hrs by SRB assay; format: functional, cell-based; conditions: WM164, 48 h
# Procedure, shortened: (§1)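 Melanoma lines and control fibroblasts grown at 37 °C, 5% CO2, then exposed to a wide concentration range for 48 h in round-bottom 96-well plates. Fixed with 10% TCA, stained with SRB, protein read at 560 nm. IC50 (50% growth inhibition versus untreated) obtained by nonlinear regression.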
# SF-295 = assay: Growth inhibition of human SF295 cells; format: functional
# HOP-62 = assay: Growth inhibition of human HOP62 cells; format: functional
# UACC-62 = assay: Growth inhibition of human UACC62 cells; format: functional
# SK-MEL-5 = assay: Growth inhibition of human SK-MEL-5 cells; format: functional
# SR = assay: Growth inhibition of human SR cells; format: functional
# EKVX = assay: Growth inhibition of human EKVX cells; format: functional
# SF-268 = assay: Growth inhibition of human SF268 cells; format: functional
# OVCAR-4 = assay: Growth inhibition of human OVCAR4 cells; format: functional
# [3] = Cytotoxicity against human fibroblasts after 48 hrs by SRB assay; format: cell-based; conditions: Fibroblast; procedure, shortened: as §1
# PC-3 = assay: Growth inhibition of human PC3 cells; format: functional
# [4] = Growth inhibition of human Hs 578T cells; format: functional
# NCI-H460 = assay: Growth inhibition of human NCI-H460 cells; format: functional
# NCI/ADR-RES = assay: Growth inhibition of human NCI/ADR-RES cells; format: functional
# NCI-H23 = assay: Growth inhibition of human NCI-H23 cells; format: functional
# SNB-19 = assay: Growth inhibition of human SNB19 cells; format: functional
# RH7777 = assay: Cytotoxicity against rat RH7777 cells after 96 hrs by SRB assay; format: cell-based; conditions: RH7777, 96 h
# Procedure, shortened: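 Prostate lines in RPMI1640/10% FBS; RH7777 in DMEM/10% FBS. Cells TCA-fixed, stained with 0.4% SRB, absorbance read at 540 nm. IC50 from nonlinear regression of % survival against concentration.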
# MOLT-4 = assay: Growth inhibition of human MOLT4 cells; format: functional
# [5] = Antiproliferative activity against mouse B16-F1 cells after 48 hrs by SRB assay; format: functional, cell-based; conditions: B16-F1, 48 h; procedure, shortened: as §1
# [6] = read-out: LC50 (the source's name)
compound,measurement,setting,value
CCCCCCCCCCCCCCCCNC(=O)[C@@H]1CSC(c2ccc(NC(C)=O)cc2)N1 (mixture of isomers),GI50,OVCAR-5,200 nM
same,TGI,OVCAR-5,370 nM
same,CC50,OVCAR-5; [6],670 nM
same,GI50,[1],220 nM
same,TGI,[1],560 nM
same,CC50,[1]; [6],> 100000 nM
same,GI50,HL-60(TB),170 nM
same,TGI,HL-60(TB),370 nM
same,CC50,HL-60(TB); [6],790 nM
same,GI50,MDA-MB-231,180 nM
same,TGI,MDA-MB-231,320 nM
same,CC50,MDA-MB-231; [6],590 nM
same,GI50,MDA-MB-435,150 nM
same,TGI,MDA-MB-435,300 nM
same,CC50,MDA-MB-435; [6],600 nM
same,GI50,HT-29,230 nM
same,TGI,HT-29,480 nM
same,CC50,HT-29; [6],1090 nM
same,GI50,SK-OV-3,380 nM
same,TGI,SK-OV-3,1130 nM
same,CC50,SK-OV-3; [6],3480 nM
same,GI50,COLO 205,1910 nM
same,CC50,COLO 205; [6],> 100000 nM
same,GI50,SN12C,350 nM
same,TGI,SN12C,510 nM
same,CC50,SN12C; [6],740 nM
same,GI50,U-251,180 nM
same,TGI,U-251,330 nM
same,CC50,U-251; [6],620 nM
same,GI50,OVCAR-3,220 nM
same,TGI,OVCAR-3,420 nM
same,CC50,OVCAR-3; [6],790 nM
same,GI50,SW-620,210 nM
same,TGI,SW-620,430 nM
same,CC50,SW-620; [6],890 nM
same,GI50,HCC 2998,440 nM
same,TGI,HCC 2998,1810 nM
same,CC50,HCC 2998; [6],4580 nM
same,GI50,UACC-257,1480 nM
same,TGI,UACC-257,3160 nM
same,CC50,UACC-257; [6],6710 nM
same,GI50,HCT-15,1000 nM
same,TGI,HCT-15,3220 nM
same,CC50,HCT-15; [6],11900 nM
same,GI50,HCT-116,180 nM
same,TGI,HCT-116,330 nM
same,CC50,HCT-116; [6],600 nM
same,GI50,A498,940 nM
same,TGI,A498,2200 nM
same,CC50,A498; [6],4970 nM
same,GI50,BT-549,180 nM
same,TGI,BT-549,330 nM
same,CC50,BT-549; [6],630 nM
same,GI50,ACHN,210 nM
same,TGI,ACHN,470 nM
same,CC50,ACHN; [6],1100 nM
same,GI50,CCRF-CEM,120 nM
same,TGI,CCRF-CEM,400 nM
same,CC50,CCRF-CEM; [6],13000 nM
same,GI50,LOX IMVI,140 nM
same,TGI,LOX IMVI,300 nM
same,CC50,LOX IMVI; [6],830 nM
same,GI50,M14,170 nM
same,TGI,M14,330 nM
same,CC50,M14; [6],620 nM
same,GI50,SNB-75,180 nM
same,TGI,SNB-75,330 nM
same,CC50,SNB-75; [6],580 nM
same,pIC50,[2],5.96
same,GI50,SF-295,280 nM
same,TGI,SF-295,1060 nM
same,CC50,SF-295; [6],4090 nM
same,GI50,HOP-62,200 nM
same,TGI,HOP-62,380 nM
same,CC50,HOP-62; [6],700 nM
same,GI50,UACC-62,1080 nM
same,TGI,UACC-62,2330 nM
same,CC50,UACC-62; [6],50200 nM
same,GI50,SK-MEL-5,750 nM
same,TGI,SK-MEL-5,2130 nM
same,CC50,SK-MEL-5; [6],5130 nM
same,GI50,SR,160 nM
same,TGI,SR,350 nM
same,CC50,SR; [6],810 nM
same,GI50,EKVX,300 nM
same,TGI,EKVX,880 nM
same,CC50,EKVX; [6],4110 nM
same,GI50,SF-268,160 nM
same,TGI,SF-268,310 nM
same,CC50,SF-268; [6],600 nM
same,GI50,OVCAR-4,230 nM
same,TGI,OVCAR-4,490 nM
same,CC50,OVCAR-4; [6],120 nM
same,pIC50,[3],4.80
same,GI50,PC-3,170 nM
same,TGI,PC-3,340 nM
same,CC50,PC-3; [6],640 nM
same,GI50,[4],180 nM
same,TGI,[4],380 nM
same,CC50,[4]; [6],780 nM
same,GI50,NCI-H460,190 nM
same,TGI,NCI-H460,390 nM
same,CC50,NCI-H460; [6],790 nM
same,GI50,NCI/ADR-RES,250 nM
same,TGI,NCI/ADR-RES,520 nM
same,CC50,NCI/ADR-RES; [6],170 nM
same,GI50,NCI-H23,320 nM
same,TGI,NCI-H23,1050 nM
same,CC50,NCI-H23; [6],4860 nM
same,GI50,SNB-19,190 nM
same,TGI,SNB-19,400 nM
same,CC50,SNB-19; [6],820 nM
same,pIC50,RH7777,5.17
same,GI50,MOLT-4,150 nM
same,TGI,MOLT-4,340 nM
same,CC50,MOLT-4; [6],790 nM
same,pIC50,[5],5.66
